According to ChEMBL document CHEMBL5058577, “EUbOPEN Chemogenomics Library 2 (Multiplex)” (2022):

System: Fibroblast
Test: Multiplex assay against human fibroblast
Assay type: toxicity, cell-based
Method in brief: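 Values for tubulin, mitochondrial-mass and membrane-permeability phenotypes are per cents of cells with healthy nuclei. These cells were identified by CellPathfinder machine-learning gating of live cells that had been stained at seeding with Hoechst33342, BioTracker Green Microtubule Cytoskeleton Dye, MitoTracker Red and Annexin V Alexa Fluor 680 and imaged on a CQ1 microscope at 37°C and 5% CO2 after compound addition. The gating first set Hoechst high-intensity objects apart from normal cells, then split normal cells into healthy, pyknosed or fragmented nuclei, and pyknosed cells into mitotic or apoptotic.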

[1] = 12 h, 1 µM, compound concentration 1 uM, replicate 1
[2] = 12 h, 1 µM, compound concentration 1 uM, replicate 2
[3] = 12 h, 10 µM, compound concentration 10 uM, replicate 1
[4] = 12 h, 10 µM, compound concentration 10 uM, replicate 2
[5] = 24 h, 1 µM, compound concentration 1 uM, replicate 1
[6] = 24 h, 1 µM, compound concentration 1 uM, replicate 2
[7] = 24 h, 10 µM, compound concentration 10 uM, replicate 1
[8] = 24 h, 10 µM, compound concentration 10 uM, replicate 2
[9] = 48 h, 1 µM, compound concentration 1 uM, replicate 1
[10] = 48 h, 1 µM, compound concentration 1 uM, replicate 2
[11] = 48 h, 10 µM, compound concentration 10 uM, replicate 1
[12] = 48 h, 10 µM, compound concentration 10 uM, replicate 2

S=C(NCCCc1c[nH]cn1)NCCCN(Cc1ccc(Cl)c(Cl)c1)c1ccc(Br)cn1
Population Apoptotic (%) [1]: 40% | Population Fragmented Nuclei (%) [1]: 13% | Population Healthy Nuclei (%) [1]: 71% | Population Hoechst High Intensity Objects (%) [1]: 5% | Population Membrane Permeable-Phenotype (%) [1]: 1% | Population Mitochondria Different-Phenotype (%) [1]: 5% | Population Mitotic Cells (%) [1]: 60% | Population Normal (%) [1]: 94% | Population Pyknosed Nuclei (%) [1]: 14% | Population Tubulin-Different-Phenotype (%) [1]: 26% | Total Cell Count [1]: 142 | Population Apoptotic (%) [2]: 31% | Population Fragmented Nuclei (%) [2]: 30% | Population Healthy Nuclei (%) [2]: 50% | Population Hoechst High Intensity Objects (%) [2]: 4% | Population Membrane Permeable-Phenotype (%) [2]: 5% | Population Mitochondria Different-Phenotype (%) [2]: 6% | Population Mitotic Cells (%) [2]: 68% | Population Normal (%) [2]: 95% | Population Pyknosed Nuclei (%) [2]: 18% | Population Tubulin-Different-Phenotype (%) [2]: 37% | Total Cell Count [2]: 181 | Population Apoptotic (%) [3]: 47% | Population Fragmented Nuclei (%) [3]: 27% | Population Healthy Nuclei (%) [3]: 56% | Population Hoechst High Intensity Objects (%) [3]: 3% | Population Membrane Permeable-Phenotype (%) [3]: 0% | Population Mitochondria Different-Phenotype (%) [3]: 15% | Population Mitotic Cells (%) [3]: 52% | Population Normal (%) [3]: 96% | Population Pyknosed Nuclei (%) [3]: 16% | Population Tubulin-Different-Phenotype (%) [3]: 89% | Total Cell Count [3]: 220 | Population Apoptotic (%) [4]: 52% | Population Fragmented Nuclei (%) [4]: 34% | Population Healthy Nuclei (%) [4]: 53% | Population Hoechst High Intensity Objects (%) [4]: 5% | Population Mitochondria Different-Phenotype (%) [4]: 10% | Population Mitotic Cells (%) [4]: 47% | Population Normal (%) [4]: 94% | Population Pyknosed Nuclei (%) [4]: 12% | Total Cell Count [4]: 279 | Population Apoptotic (%) [5]: 69% | Population Fragmented Nuclei (%) [5]: 15% | Population Healthy Nuclei (%) [5]: 74% | Population Hoechst High Intensity Objects (%) [5]: 4% | Population Membrane Permeable-Phenotype (%) [5]: 2% | Population Mitochondria Different-Phenotype (%) [5]: 2% | Population Mitotic Cells (%) [5]: 30% | Population Normal (%) [5]: 95% | Population Pyknosed Nuclei (%) [5]: 9% | Population Tubulin-Different-Phenotype (%) [5]: 28% | Total Cell Count [5]: 137 | Population Apoptotic (%) [6]: 23% | Population Fragmented Nuclei (%) [6]: 30% | Population Healthy Nuclei (%) [6]: 57% | Population Hoechst High Intensity Objects (%) [6]: 1% | Population Mitochondria Different-Phenotype (%) [6]: 6% | Population Mitotic Cells (%) [6]: 76% | Population Normal (%) [6]: 98% | Population Pyknosed Nuclei (%) [6]: 11% | Population Tubulin-Different-Phenotype (%) [6]: 42% | Total Cell Count [6]: 183 | Population Apoptotic (%) [7]: 66% | Population Fragmented Nuclei (%) [7]: 22% | Population Healthy Nuclei (%) [7]: 61% | Population Hoechst High Intensity Objects (%) [7]: 1% | Population Membrane Permeable-Phenotype (%) [7]: 0% | Population Mitochondria Different-Phenotype (%) [7]: 19% | Population Mitotic Cells (%) [7]: 33% | Population Normal (%) [7]: 98% | Population Pyknosed Nuclei (%) [7]: 15% | Population Tubulin-Different-Phenotype (%) [7]: 93% | Total Cell Count [7]: 214 | Population Apoptotic (%) [8]: 61% | Population Fragmented Nuclei (%) [8]: 27% | Population Healthy Nuclei (%) [8]: 59% | Population Hoechst High Intensity Objects (%) [8]: 4% | Population Membrane Permeable-Phenotype (%) [8]: 2% | Population Mitochondria Different-Phenotype (%) [8]: 7% | Population Mitotic Cells (%) [8]: 38% | Population Normal (%) [8]: 95% | Population Pyknosed Nuclei (%) [8]: 13% | Population Tubulin-Different-Phenotype (%) [8]: 95% | Total Cell Count [8]: 248 | Population Apoptotic (%) [9]: 75% | Population Fragmented Nuclei (%) [9]: 27% | Population Healthy Nuclei (%) [9]: 67% | Population Hoechst High Intensity Objects (%) [9]: 3% | Population Membrane Permeable-Phenotype (%) [9]: 0% | Population Mitochondria Different-Phenotype (%) [9]: 0% | Population Mitotic Cells (%) [9]: 25% | Population Normal (%) [9]: 96% | Population Pyknosed Nuclei (%) [9]: 5% | Population Tubulin-Different-Phenotype (%) [9]: 24% | Total Cell Count [9]: 156 | Population Apoptotic (%) [10]: 35% | Population Fragmented Nuclei (%) [10]: 30% | Population Healthy Nuclei (%) [10]: 59% | Population Hoechst High Intensity Objects (%) [10]: 4% | Population Membrane Permeable-Phenotype (%) [10]: 5% | Population Mitochondria Different-Phenotype (%) [10]: 3% | Population Mitotic Cells (%) [10]: 64% | Population Normal (%) [10]: 95% | Population Pyknosed Nuclei (%) [10]: 10% | Population Tubulin-Different-Phenotype (%) [10]: 36% | Total Cell Count [10]: 178 | Population Apoptotic (%) [11]: 62% | Population Fragmented Nuclei (%) [11]: 27% | Population Healthy Nuclei (%) [11]: 59% | Population Hoechst High Intensity Objects (%) [11]: 6% | Population Membrane Permeable-Phenotype (%) [11]: 0% | Population Mitochondria Different-Phenotype (%) [11]: 7% | Population Mitotic Cells (%) [11]: 37% | Population Normal (%) [11]: 93% | Population Pyknosed Nuclei (%) [11]: 12% | Population Tubulin-Different-Phenotype (%) [11]: 91% | Total Cell Count [11]: 230 | Population Apoptotic (%) [12]: 63% | Population Fragmented Nuclei (%) [12]: 31% | Population Healthy Nuclei (%) [12]: 60% | Population Hoechst High Intensity Objects (%) [12]: 5% | Population Mitochondria Different-Phenotype (%) [12]: 1% | Population Mitotic Cells (%) [12]: 36% | Population Normal (%) [12]: 94% | Population Pyknosed Nuclei (%) [12]: 7% | Population Tubulin-Different-Phenotype (%) [12]: 86% | Total Cell Count [12]: 293
